# Test results reported in ChEMBL document CHEMBL3992520, “Development of the First Two-Pore Domain Potassium Channel TWIK-Related K+ Channel 1-Selective Agonist Possessing in Vivo Antinociceptive Activity” (J Med Chem, 2017).
# How the values were obtained:
# [1] = biological target: T1, Potassium channel subfamily K member 2 (Homo sapiens) (UniProt O95069); assay: Agonist activity at human TREK1 expressed in HEK293 cells assessed as increase in K+ current at 20 uM measured at +60 mV by whole-cell patch clamp method relative to control; format: cell-based
# T1 sequence (whole entry): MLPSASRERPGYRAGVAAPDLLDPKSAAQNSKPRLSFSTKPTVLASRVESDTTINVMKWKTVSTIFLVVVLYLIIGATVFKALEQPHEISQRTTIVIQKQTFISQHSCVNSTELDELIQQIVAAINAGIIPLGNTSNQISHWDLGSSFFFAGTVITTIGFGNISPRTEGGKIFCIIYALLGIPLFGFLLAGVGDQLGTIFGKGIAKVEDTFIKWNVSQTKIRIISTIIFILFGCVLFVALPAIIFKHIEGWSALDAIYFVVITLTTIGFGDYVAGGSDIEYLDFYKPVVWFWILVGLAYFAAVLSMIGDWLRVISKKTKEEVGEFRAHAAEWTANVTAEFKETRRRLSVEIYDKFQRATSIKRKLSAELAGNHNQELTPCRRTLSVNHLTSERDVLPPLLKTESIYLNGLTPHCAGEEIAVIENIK
# How it was run: (§1)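 Human TREK-1 (kcnk2) in pIRES2-eGFP was stably expressed in HEK-293 cells under G418 selection, and cells were used 4–48 h after plating. Bath (mM): 140 NaCl, 10 TEA-Cl, 5 KCl, 3 MgCl2, 1 CaCl2, 10 HEPES, pH 7.4. Pipette (mM): 155 KCl, 3 MgCl2, 5 EGTA, 10 HEPES, pH 7.2. Holding was −80 mV, with a step to −100 mV then a 400 ms ramp to +60 mV every 5 s. Read-out was the ratio Imax/I0 taken from I/V curves. Stocks were 20 mM in DMSO.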
# [2] = system: Mus musculus; assay: Antinociceptive activity in CD1 mouse assessed as inhibition of acetic acid-induced writhes at 10 mg/kg, sc pretreated for 15 mins followed by acetic acid challenge measured within 20 mins relative to control; format: functional
# How it was run: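 Male CD1 mice (20-25 g), n=8 per group, dosed at 10 mg/kg s.c. or with vehicle (5% Tween 80 in 0.9% saline). Dosing was 15 min before i.p. 0.6% acetic acid (10 mL/kg). Abdominal writhes were counted for 20 min. Effect = (mean control writhes − mean test writhes)/mean control writhes ×100.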
# [3] = Half life in rat liver microsomes at 40 mM in presence of NADPH-cofactor by HPLC analysis; format: ADME, microsome
# [4] = system: Mus musculus; assay: Antinociceptive activity in CD1 mouse assessed as increase in thermal-stimulus induced paw withdrawal latency at 60 mg/kg, sc measured after 30 mins by hot plate method relative to control; format: functional
# How it was run: (§2)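 Male CD1 mice (20-25 g), n=8 per group, given 60 mg/kg s.c. After 5 min acclimatization on a plate at room temperature, mice were placed on a 52 °C hotplate. Latency to forepaw or hindpaw licking or hindpaw flicking was recorded, with a 30 s cut-off. Latency was taken after two consecutive stable baselines, then 30 and 45 min post-dose. Effect = (postdrug − predrug latency)/predrug latency ×100.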
# [5] = system: Mus musculus; assay: Antinociceptive activity in CD1 mouse assessed as increase in thermal-stimulus induced paw withdrawal latency at 60 mg/kg, sc measured after 45 mins by hot plate method relative to control; format: functional; how it was run: as §2
# [6] = system: Liver; assay: Drug metabolism in rat liver microsomes assessed as (E)-2-cyano-3-(1H-indol-2-yl)acrylic acid formation at 40 mM in presence of NADPH-cofactor measured after 24 hrs by HPLC analysis; format: ADME, microsome; settings: 40000 µM
# How it was run: (§3)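 Incubation mix: rat liver microsomes (20 mg/mL stock), phosphate buffer pH 7.4 and NADPH (40 mM stock). Drug was added from a 40 mM DMSO stock. Samples were vortexed and incubated at 37 °C with stirring.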
# [7] = biological target: Potassium channel subfamily K member 9 (Homo sapiens) (UniProt Q9NPC2); assay: Agonist activity at TASK3 (unknown origin) expressed in HEK293 cells assessed as increase in K+ current at 20 uM measured at +60 mV by whole-cell patch clamp method relative to control; format: cell-based
# [8] = biological target: T2, Potassium channel subfamily K member 4 (Homo sapiens) (UniProt Q9NYG8); assay: Agonist activity at TRAAK (unknown origin) expressed in HEK293 cells assessed as increase in K+ current at 20 uM measured at +60 mV by whole-cell patch clamp method relative to control; format: cell-based
# T2 sequence (whole entry): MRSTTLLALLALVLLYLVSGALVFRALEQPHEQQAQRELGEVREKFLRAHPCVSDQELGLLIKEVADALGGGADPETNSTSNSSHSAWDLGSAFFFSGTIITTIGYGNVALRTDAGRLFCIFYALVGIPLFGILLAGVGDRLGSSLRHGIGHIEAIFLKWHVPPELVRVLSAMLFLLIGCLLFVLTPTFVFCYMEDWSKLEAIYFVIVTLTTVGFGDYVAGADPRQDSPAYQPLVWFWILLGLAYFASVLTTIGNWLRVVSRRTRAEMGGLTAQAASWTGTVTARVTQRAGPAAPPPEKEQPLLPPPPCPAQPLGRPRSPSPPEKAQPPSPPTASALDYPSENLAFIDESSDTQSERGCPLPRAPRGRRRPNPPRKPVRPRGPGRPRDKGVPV
# [9] = system: Mus musculus; assay: Antinociceptive activity in wild-type C57Bl/6J mouse assessed as increase in thermal-stimulus induced paw withdrawal latency at 60 mg/kg, sc measured after 30 mins by hot plate method relative to control; format: functional
# How it was run: (§4)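 TREK-1−/− and wild-type C57Bl/6J littermates came from heterozygous crosses, n=7. Dose was 60 mg/kg s.c. The 52 °C hotplate measured paw-lick latency, 30 s cut-off, with baseline from two stable pre-dose latencies.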
# [10] = system: Mus musculus; assay: Antinociceptive activity in wild-type C57Bl/6J mouse assessed as increase in thermal-stimulus induced paw withdrawal latency at 60 mg/kg, sc measured after 45 mins by hot plate method relative to control; format: functional; how it was run: as §4
# [11] = system: Mus musculus; assay: Antinociceptive activity in TREK1 deficient C57Bl/6J mouse assessed as increase in thermal-stimulus induced paw withdrawal latency at 60 mg/kg, sc measured after 30 mins by hot plate method relative to control; format: functional; how it was run: as §4
# [12] = system: Mus musculus; assay: Antinociceptive activity in TREK1 deficient C57Bl/6J mouse assessed as increase in thermal-stimulus induced paw withdrawal latency at 60 mg/kg, sc measured after 45 mins by hot plate method relative to control; format: functional; how it was run: as §4
# [13] = system: Mus musculus; assay: In vivo activation of TREK1 in C57Bl/6J mouse assessed as increase in thermal-stimulus induced paw withdrawal latency at 60 mg/kg, sc measured after 30 mins by hot plate method relative to control; format: functional; how it was run: as §4
# [14] = system: Mus musculus; assay: In vivo activation of TREK1 in C57Bl/6J mouse assessed as increase in thermal-stimulus induced paw withdrawal latency at 60 mg/kg, sc measured after 45 mins by hot plate method relative to control; format: functional; how it was run: as §4
# [15] = biological target: T3, Potassium channel subfamily K member 10 (Homo sapiens) (UniProt P57789); assay: Agonist activity at TREK-2 (unknown origin) expressed in HEK293 cells assessed as increase in K+ current at 20 uM measured at +60 mV by whole-cell patch clamp method relative to control; format: cell-based
# T3 sequence (whole entry): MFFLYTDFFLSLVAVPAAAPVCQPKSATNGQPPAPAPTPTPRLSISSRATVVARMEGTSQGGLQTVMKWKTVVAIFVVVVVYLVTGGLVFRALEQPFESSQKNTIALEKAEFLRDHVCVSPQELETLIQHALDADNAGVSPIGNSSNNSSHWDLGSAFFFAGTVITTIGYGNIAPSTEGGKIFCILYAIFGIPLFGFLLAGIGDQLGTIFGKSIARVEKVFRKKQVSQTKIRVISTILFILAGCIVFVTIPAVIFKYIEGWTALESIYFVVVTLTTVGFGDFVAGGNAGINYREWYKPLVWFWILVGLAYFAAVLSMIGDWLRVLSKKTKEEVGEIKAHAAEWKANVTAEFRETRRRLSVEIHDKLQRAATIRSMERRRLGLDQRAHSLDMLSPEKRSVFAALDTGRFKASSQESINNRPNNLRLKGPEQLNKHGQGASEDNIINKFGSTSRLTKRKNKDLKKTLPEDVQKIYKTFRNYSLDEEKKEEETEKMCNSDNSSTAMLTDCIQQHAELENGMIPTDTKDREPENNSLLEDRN
# [16] = biological target: T1, Potassium channel subfamily K member 2 (Homo sapiens); assay: Agonist activity at human TREK1 expressed in HEK293 cells assessed as increase in K+ current at 100 uM measured at +60 mV by whole-cell patch clamp method relative to control; format: cell-based; how it was run: as §1
# [17] = biological target: T1, Potassium channel subfamily K member 2 (Homo sapiens); assay: Agonist activity at human TREK1 expressed in xenopus oocytes assessed as increase in K+ current at 20 uM measured at 0 mV by double microelectrode method relative to control; format: cell-based
# [18] = system: Liver; assay: Drug level in rat liver microsomes treated with at 40 mM (E)-ethyl 2-cyano-3-(3,4-dihydroxyphenyl)acrylate measured after 24 hrs by HPLC analysis; format: ADME, microsome; settings: 40000 µM; how it was run: as §3
# [19] = biological target: T1, Potassium channel subfamily K member 2 (Homo sapiens); assay: Agonist activity at human TREK1 expressed in HEK293 cells assessed as increase in K+ current at 10 uM measured at +60 mV by whole-cell patch clamp method relative to control; format: cell-based; how it was run: as §1
# Sequence of Potassium channel subfamily K member 9 (Homo sapiens) (Q9NPC2 whole entry): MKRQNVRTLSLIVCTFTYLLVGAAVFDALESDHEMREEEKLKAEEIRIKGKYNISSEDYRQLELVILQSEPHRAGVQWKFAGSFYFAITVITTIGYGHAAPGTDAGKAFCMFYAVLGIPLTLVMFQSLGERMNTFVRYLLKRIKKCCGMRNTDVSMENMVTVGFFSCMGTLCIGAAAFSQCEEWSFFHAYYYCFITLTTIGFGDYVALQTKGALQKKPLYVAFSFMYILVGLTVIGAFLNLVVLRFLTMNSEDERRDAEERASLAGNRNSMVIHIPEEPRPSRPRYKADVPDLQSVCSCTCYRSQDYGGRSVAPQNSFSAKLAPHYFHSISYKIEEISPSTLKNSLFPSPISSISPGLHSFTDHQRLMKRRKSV
Compound,fold change (FC) [1],inhibition in vivo at 10 mg/kg [2] [%],half-life [3] [min],Activity [4] [%],Activity [5] [%],Drug metabolism [6],fold change (FC) [7],fold change (FC) [8],Activity [9] [%],Activity [10] [%],Activity [11] [%],Activity [12] [%],Activity [13] [%],Activity [14] [%],fold change (FC) [15],fold change (FC) [16],fold change (FC) [17],Drug metabolism [18],fold change (FC) [19]
CCOC(=O)/C(C#N)=C/c1cc2ccccc2[nH]1,4.71,88.4,< 4,33.3,32.7,Metabolite_Detected,,,,,,,,,,,,,
N#C/C(=C\c1ccoc1)C(=O)Nc1ccccc1,4.64,48,,107.7,148.6,,0.5,1,24.8,22.1,29.2,35.1,0,0,3,,,,
N#C/C(=C\c1ccc(O)c(O)c1)C(=O)O,,,,21.4,59.4,,,,,,,,,,,1.5,1.23,Metabolite_Detected,
N#C/C(=C\c1cc2ccccc2[nH]1)C(=O)OC1CCCCC1,,83.6,25 to 45,65.7,52.6,,,,,,,,,,,,,,1.98
